DTT redox prof = compounds producing H2O2 with reducing agent – biochemical, NIH compound library profiling, artefact control for MLSCN library redox annotation, primary screen; activation, % at 10 µM; hit rate 0.03% among 200,000; DTT-dependent redox cycling H2O2, phenol red/HRP absorbance; 100% = 100 µM peroxide control, 0% = buffer;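 active means activation of at least 50% relative to the plate's high and low controls in the primary single-dose screen; inactive means activation below 50%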;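 further: compound incubated with DTT at 0.8 mM final as the reducing agent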
PfG6PD inh = PfG6PD (Plasmodium falciparum) enzyme inhibition. PfGluPho enzyme, NADPH resazurin-diaphorase fluorescence. inhibition, % at 20 µM. hit rate 0.78% among 350,000. AID 504690;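 active means inhibition reaching at least a set limit at 20 µM in the primary screen, cut at about 59% in these data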;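 further: 0% = DMSO wells with substrate and 100% = DMSO wells lacking glucose-6-phosphate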
L major viab = reduces viability of Leishmania major promastigotes; resazurin fluorescence viability; inhibition, % at 10 µM; AID 1063; hit rate 9% among 200,000;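 further: promastigotes grown with compound for 44 hours at 28 °C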
G6PDH CS = L. mesenteroides G6PDH inhibition counter-screen | Purified L. mesenteroides G6PDH, diaphorase/resazurin coupled fluorescence, 45 min | inhibition, % at 5 µM | hit rate 0.12% among 200,000 | AID 1020
Diaphorase inh = diaphorase inhibition or chemical oxidation counter-screen; diaphorase resazurin-to-resorufin fluorescence, NADH, 16 min; bacterial (C. kluyveri) enzyme, not human; inhibition, % at 20 µM; hit rate 0.69% among 190,000; AID 1217;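 active means primary screen inhibition at 20 µM above a set limit, cut at about 50% in these data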;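 further: plate controls were DMSO with full reaction for no effect and wells lacking NADH for full effect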
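Assay system: diaphorase enzyme from Clostridium kluyveri; Input: enzyme working solution with 0.14 U/mL diaphorase; Timing: 16 min at room temperature; Technique: resorufin fluorescence, excitation 544 nm, emission 590 nm; Benchmarks: positive control minus NADH, DMSO neutral control.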
Diaph act CS = counter-screen for diaphorase-based assays: diaphorase activators and chemical reducers | Diaphorase/resazurin coupled assay, resorufin fluorescence, 16 min; hits give high values; 1 = vehicle wells, 0 = NADH-free wells | hit rate 0.005% among 190,000 | activation factor at 20 µM;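 active means diaphorase activity raised at least twofold by the compound at 20 µM; inactive means activation factor below 2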
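Material: Clostridium kluyveri diaphorase, purified enzyme; Quantity: enzyme 0.07 U/mL final; Medium: HEPES pH 7.4 buffer with MgCl2 and Tween 20; Dosing: single compound dose of 20 µM, 1% DMSO final; Schedule: 16 min reaction at room temperature; Measured by: red resorufin fluorescence at 544/590 nm excitation/emission.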
Numbers without * were called inactive; x = no result given. Many of the other results were omitted from the sample, so hits are more common in it than they were. Unless noted, no stated cut-off is given here; in the data, active means inhibition above about 50%; inactive means the rest.

SMILES	DTT redox prof	PfG6PD inh	L major viab	G6PDH CS	Diaphorase inh	Diaph act CS
COc1ccc(NC(=O)COC(=O)c2ccc([N+](=O)[O-])o2)cc1Cl	-2	31	-13	0	2	1
CC1CN(c2nc3ccccc3nc2SCC(=O)Nc2ccc(F)cc2)CC(C)O1 (stereo not given)	x	24	x	x	x	x
CCn1c(SCC(=O)Nc2cc3oc4ccccc4c3cc2OC)nnc1-c1cccs1	0	14	66*	-71	16	0.8
CCCNC(=O)CSc1nnc(-c2ccccc2Br)n1-c1cccc(C(F)(F)F)c1	0	48	79*	3	-3	1
CCN1CCCC1Cn1cnc2c([nH]c3ccc(Cl)cc32)c1=O (stereo not given)	2	7	11	7	6	0.9
Cn1cnnc1SCC(=O)Nc1ncc(C(F)(F)F)cc1Cl	-2	0	3	0	-4	1
Cc1ccc2oc(=O)c3cc(C(=O)NCCCN4CCN(C)CC4)sc3c2c1	x	15	x	x	x	x
CN1CCN(c2ccc(C(=O)c3ccccc3)cc2[N+](=O)[O-])CC1	-1	-8	81*	9	3	1
CCOc1ccc(NC(=O)c2ccc3c(c2)CCN3S(C)(=O)=O)cc1	x	-12	x	x	x	x
CCCC1NC(C(=O)O)Cc2c1[nH]c1ccccc21 (stereo not given)	x	3	x	x	x	x
Cc1ccc(CCNS(=O)(=O)c2ccc3c(c2)NC(=O)CCS3)cc1	x	-2	x	x	x	x
O=S(=O)(c1ccc(Cl)cc1)N1CCCC(C(F)(F)F)C1 (stereo not given)	1	1	-3	2	10	0.9
COc1ccc(-c2nc3ccccn3c2/N=C/c2ccc(OC)c(OC)c2)cc1O	0	0	60*	10	2	1
Cc1nnn(C23CC4CC(CC(CC(=O)Nc5ccc(C)c(Cl)c5)(C4)C2)C3)n1	0	34	95*	9	26	0.7
Cc1ccn2c(CN3CCOCC3)c(-c3ccccc3)nc2c1	-3	4	19	8	16	0.8
Cc1cn(C(=O)c2ccccc2)c(=S)n1-c1ccc(Cl)cc1	0	-3	85*	10	11	0.9
Cc1nn(-c2ccccc2)c(Cl)c1/C=N/NC(=O)CNc1n[nH]c(=O)[nH]c1=O	-1	x	-9	8	3	1
CN(C(=O)c1sc2nc(N3CCOCC3)c3c(c2c1N)CCCC3)c1ccccc1	0	45	100*	-11	12	0.9
CN(C)S(=O)(=O)c1ccc(Oc2ccccc2)cc1	0	-1	98*	-16	9	0.9
C/C(=N\NC(N)=S)C12CC3CC(CC(C3)C1)C2	1	15	101*	4	18	0.8
CC12CCC(=O)N1C(C(=O)Nc1ccccc1N1CCCCC1)CS2 (stereo not given)	x	-14	x	x	x	x
O=C(NCc1ccccn1)c1ccc(OC2CCN(Cc3ccc(Cl)s3)CC2)cc1	x	-8	x	x	x	x
CN1CCc2c(c3ccccc3n2Cc2ccccc2)C1	-1	8	100*	5	-6	1.1
CC(=O)N1CCc2cc(Br)cc(S(=O)(=O)NCCN3CCCCC3C)c21 (stereo not given)	-2	-11	99*	-2	8	0.9
O=C(CSc1nnc(NC(=O)C2CC2)s1)NCc1ccco1	0	17	59*	21	19	0.8
SMILES	DTT redox prof	PfG6PD inh	L major viab	G6PDH CS	Diaphorase inh	Diaph act CS
Cc1ccc(OCC(=O)N2CCC(N3CCCCCC3)CC2)cc1	-1	14	87*	-21	-1	1
NC(=O)c1ccc(SCC(=O)OCC(=O)NCc2cccs2)c([N+](=O)[O-])c1	x	11	x	x	x	x
CCCOc1ccc(C(=O)NNC(=S)NC(=O)CC)cc1	-1	31	95*	7	16	0.8
CCOc1ccc(S(=O)(=O)Nc2cc(OC)c(OC)cc2C(=O)O)cc1	0	-22	-7	6	12	0.9
Cc1cc(N2CCN(C)CC2)nc2ccc(NC(=O)c3cccnc3Cl)cc12	0	-2	99*	5	-12	1.1
Cc1c(N=Cc2ccc(Br)s2)cccc1[N+](=O)[O-]	-4	12	-3	5	4	1
CCC(c1nnnn1C1CCCCC1)N1CCN(C2CCCC2)CC1 (stereo not given)	-3	9	65*	3	10	0.9
COc1ccc(NC(=O)N(C)C[C@@H]2OCc3cn(nn3)CCCC(=O)N([C@@H](C)CO)C[C@H]2C)cc1	x	12	x	x	x	x
Clc1ccc(CN2CCC(Cc3ccccc3)CC2)cc1	1	4	90*	4	4	1
CC(=O)Nc1cccc(N/C=C(\C=O)c2nc3ccccc3o2)c1	0	-8	-8	-9	12	0.9
O=C(/C=C/c1ccc(Cl)cc1Cl)NCCN1CCOCC1	-4	1	71*	-3	10	0.9
CC(=O)C(Cc1ccccc1)NC(=O)CN1CCN(Cc2ccccc2)CC1 (stereo not given)	-2	0	65*	10	-12	1.1
Cc1cccc(Nc2nc3c(s2)CCCC3)c1	0	29	62*	-9	9	0.9
COc1ccc(-c2noc(CSc3nnc(Cc4ccccc4)n3-c3cccc(C)c3)n2)cc1OC	0	11	54*	14	30	0.7
COc1ccccc1CN1CCNC(=O)C1CC(=O)NCC1CCOCC1 (stereo not given)	x	-4	x	x	x	x
CC1CCN(c2ccc3c(c2)S(=O)(=O)c2ccccc2C3=O)CC1	x	2	x	x	x	x
Cc1noc(C)c1S(=O)(=O)N1CCC(C(=O)N2CCN(c3ccccc3Cl)CC2)CC1	0	5	97*	12	19	0.8
Cc1nn(CC(=O)NCCC2=CCCCC2)c(C)c1[N+](=O)[O-]	x	15	x	x	x	x
CC(=O)NNC(=S)NC(=O)c1cccc([N+](=O)[O-])c1	0	22	68*	3	34	0.7
COc1ccc(C(=O)Nc2nc3ccccc3[nH]2)cc1OC	1	4	65*	4	-1	1
O=C(Nc1cccc(NC(=O)c2ccc(-c3ccc(Br)cc3)o2)c1)c1ccccc1	-1	-6	4	2	9	0.9
Cc1ccc([C@H]2C[C@H](n3cc(C4CC4)nn3)[C@@H](O)CN2CC2CCCCC2)cc1	x	11	x	x	x	x
Cc1ccc(C(OCC(O)CNC(C)c2ccccc2)c2ccccc2)cc1 (stereo not given)	-1	16	77*	12	2	1

Bioassay records as filed in PubChem.
